Reference: ChEMBL document CHEMBL1275441, “Effect of impaired renal function on the pharmacokinetics of tomopenem (RO4908463/CS-023), a novel carbapenem” (Antimicrob Agents Chemother, 2008)

Experiments:
Settings in all cases: in vivo
[1] = test system: Homo sapiens; assay: Drug excretion in human with creatinine clearance of => 80 ml/min assessed as RO4957463 level at 1500 mg, iv administered as single dose after 24 hrs; type: ADME, organism-based
Method in brief: (§1)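 After a single 1,500 mg i.v. infusion over 60 min, urine was collected 0–6, 6–12 and 12–24 h post-dose, with volume and pH recorded. Aliquots were mixed 1:1 with 0.5 M MOPS, protected from light and frozen at −70°C. Parent and metabolite were assayed by a validated method. CLR = Ae24/plasma AUC24. n = 8 per group, mean ± SD.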

[2] = test system: Homo sapiens; assay: Drug excretion in human with creatinine clearance of 30-49 ml/min assessed as RO4957463 level at 1500 mg, iv administered as single dose after 24 hrs; type: ADME, organism-based; method in brief: as §1
[3] = test system: Homo sapiens; assay: Renal clearance in human with creatinine clearance of 50-79 ml/min assessed as RO4957463 level at 1500 mg, iv administered as single dose after 24 hrs; type: ADME, organism-based, Kidney
Method in brief: (§2)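 Single 1,500 mg i.v. infusion over 60 min, with 8 subjects per renal-function group (CL_CR by Cockcroft-Gault at screening). Urine was collected at 0–6, 6–12 and 12–24 h, volume and pH recorded, and aliquots mixed 1:1 with 0.5 M MOPS. Samples were frozen at −70°C, protected from light, and assayed by a validated method. CL_R = A_e24/AUC₂₄.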

[4] = test system: Homo sapiens; assay: Drug excretion in human with creatinine clearance of =< 30 ml/min assessed as RO4957463 level at 1500 mg, iv administered as single dose after 24 hrs; type: ADME, organism-based; method in brief: as §1
[5] = test system: Homo sapiens; assay: Dose normalized excretion in human with creatinine clearance of 30-49 ml/min assessed as RO4957463 level at 1500 mg, iv administered as single dose after 24 hrs; type: ADME, organism-based; method in brief: as §1
[6] = test system: Homo sapiens; assay: Renal clearance in human with creatinine clearance of =< 30 ml/min assessed as RO4957463 level at 1500 mg, iv administered as single dose after 24 hrs; type: ADME, organism-based, Kidney; method in brief: as §2
[7] = test system: Homo sapiens; assay: Drug excretion in human with creatinine clearance of 50-79 ml/min assessed as RO4957463 level at 1500 mg, iv administered as single dose after 24 hrs; type: ADME, organism-based; method in brief: as §1
[8] = test system: Homo sapiens; assay: Dose normalized excretion in human with creatinine clearance of => 80 ml/min assessed as RO4957463 level at 1500 mg, iv administered as single dose after 24 hrs; type: ADME, organism-based; method in brief: as §1
[9] = test system: Homo sapiens; assay: Renal clearance in human with creatinine clearance of => 80 ml/min assessed as RO4957463 level at 1500 mg, iv administered as single dose after 24 hrs; type: ADME, organism-based, Kidney; method in brief: as §2
[10] = test system: Homo sapiens; assay: Dose normalized excretion in human with creatinine clearance of =< 30 ml/min assessed as RO4957463 level at 1500 mg, iv administered as single dose after 24 hrs; type: ADME, organism-based; method in brief: as §1
[11] = test system: Homo sapiens; assay: Dose normalized excretion in human with creatinine clearance of 50-79 ml/min assessed as RO4957463 level at 1500 mg, iv administered as single dose after 24 hrs; type: ADME, organism-based; method in brief: as §1
[12] = test system: Homo sapiens; assay: Renal clearance in human with creatinine clearance of 30-49 ml/min assessed as RO4957463 level at 1500 mg, iv administered as single dose after 24 hrs; type: ADME, organism-based, Kidney; method in brief: as §1

Activity [1]: 240 mg
Activity [2]: 281 mg
CL_renal [3]: 8.27 L/h
Activity [4]: 194 mg
Activity [5]: 18.7%
CL_renal [6]: 1.01 L/h
Activity [7]: 279 mg
Activity [8]: 16%
CL_renal [9]: 13.2 L/h
Activity [10]: 13.1%
Activity [11]: 18.6%
CL_renal [12]: 3.91 L/h
SMILES: C[C@@H]1[C@H]([C@H](C(=O)O)[C@@H](C)O)N=C(C(=O)O)[C@H]1S[C@H]1C[C@@H](C(=O)N2CC[C@H](NC(=O)CNC(=N)N)C2)N(C)C1
